The subject of data set [1] is Plasma. Put plainly: Anticoagulant activity in human plasma assessed as time required for clot formation in presence of compound minus time required for clot formation in absence of compound at 0.33 mM at 37 degC. It counts as functional. The procedure, abridged: (§1)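 Pooled citrate plasma from four healthy donors. Thrombin reagent pre-incubated with aptamer at 0.33 mM for 5 min, then mixed with an equal volume of plasma. Clotting time (thrombin time, seconds) read at 37 °C on an automated coagulation analyser. Antithrombin effect taken as the extra clotting time over a water-added reference.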

A short description of data set [2]: Thermodynamic stability in pH 7.0 buffer containing 100 mM Kcl, 10 mM sodium cacodylate. Format: physicochemical. The procedure, abridged: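 UV melting at 295 nm over 5–95 °C at 0.2 °C/min. Samples annealed 5 min at 80 °C, then slowly cooled. Nine strand concentrations spanning 10^-5–10^-6 M, set from absorbance above 80 °C. Heating and cooling profiles recorded. Thermodynamic parameters from non-linear fitting of melting curves with a unimolecular transition model.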

Data set [3] has as its system Plasma. Put plainly: Anticoagulant activity in human plasma assessed as time required for clot formation at 0.33 mM at 37 degC. Format: functional. The procedure, abridged:
as §1

In another data set the target is Prothrombin (Homo sapiens, UniProt P00734). Put plainly: Binding affinity to thrombin at 37 degC by isothermal titration calorimetry. The procedure, abridged:
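ITC at 37 °C. One 0.2 µL pre-injection, discarded, then 19 × 2 µL injections. Heat of dilution from aptamer-into-buffer injections subtracted.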

SMILES strings stand for the structures.

Take `Cc1cn([C@H]2C[C@H](OP(N)(=O)OC[C@@H]3C[C@@H](OP(N)(=O)OC[C@H]4O[C@@H](n5cnc6c(=O)[nH]c(N)nc65)C[C@@H]4OP(N)(=O)OC[C@H]4O[C@@H](n5cc(C)c(=O)[nH]c5=O)C[C@@H]4OP(N)(=O)OC[C@H]4O[C@@H](n5cnc6c(=O)[nH]c(N)nc65)C[C@@H]4OP(N)(=O)OC[C@H]4O[C@@H](n5cc(C)c(=O)[nH]c5=O)C[C@@H]4OP(N)(=O)OC[C@H]4O[C@@H](n5cnc6c(=O)[nH]c(N)nc65)C[C@@H]4OP(N)(=O)OC[C@H]4O[C@@H](n5cnc6c(=O)[nH]c(N)nc65)C[C@@H]4OP(N)(=O)OC[C@H]4O[C@@H](n5cc(C)c(=O)[nH]c5=O)C[C@@H]4OP(N)(=O)OC[C@H]4O[C@@H](n5cc(C)c(=O)[nH]c5=O)C[C@@H]4OP(N)(=O)OC[C@H]4O[C@@H](n5cnc6c(=O)[nH]c(N)nc65)C[C@@H]4OP(N)(=O)OC[C@H]4O[C@@H](n5cnc6c(=O)[nH]c(N)nc65)C[C@@H]4O)[C@H](n4cnc5c(=O)[nH]c(N)nc54)O3)[C@@H](COP(N)(=O)OC[C@@H](COP(N)(=O)O[C@H]3C[C@H](n4cnc5c(=O)[nH]c(N)nc54)O[C@@H]3COP(N)(=O)O[C@H]3C[C@H](n4cnc5c(=O)[nH]c(N)nc54)O[C@@H]3COC(=O)CCCC[C@@H]3SC[C@@H]4NC(=O)N[C@@H]43)O[C@H](CN3CCNCC3)n3ccc(=O)[nH]c3=O)O2)c(=O)[nH]c1=O` (stereo not given in full): the Time amounted to 2.3 s with Plasma [1] and 21.3 s in the data set with Plasma [3]. Moreover, the Tm in data set [2] is 45.4 °C. Moreover, the Kd at Prothrombin amounted to 1.6 µM.

For the compound `Cc1cn([C@H]2C[C@H](OP(N)(=O)OC[C@H]3O[C@@H](n4cnc5c(=O)[nH]c(N)nc54)C[C@@H]3OP(N)(=O)OC[C@H]3O[C@@H](n4cnc5c(=O)[nH]c(N)nc54)C[C@@H]3O)[C@@H](COP(N)(=O)OC[C@@H](COP(N)(=O)O[C@H]3C[C@H](n4cnc5c(=O)[nH]c(N)nc54)O[C@@H]3COP(N)(=O)O[C@H]3C[C@H](n4cnc5c(=O)[nH]c(N)nc54)O[C@@H]3COP(N)(=O)O[C@H]3C[C@H](n4cc(C)c(=O)[nH]c4=O)O[C@@H]3COP(N)(=O)O[C@H]3C[C@H](n4cnc5c(=O)[nH]c(N)nc54)O[C@@H]3COP(N)(=O)O[C@H]3C[C@H](n4c(C)cc(=O)[nH]c4=O)O[C@@H]3COP(N)(=O)O[C@H]3C[C@H](n4cnc5c(=O)[nH]c(N)nc54)O[C@@H]3COP(N)(=O)O[C@@H]3C[C@@H](COP(N)(=O)O[C@H]4C[C@H](n5cc(C)c(=O)[nH]c5=O)O[C@@H]4COP(N)(=O)O[C@H]4C[C@H](n5cc(C)c(=O)[nH]c5=O)O[C@@H]4COP(N)(=O)O[C@H]4C[C@H](n5cnc6c(=O)[nH]c(N)nc65)O[C@@H]4COP(N)(=O)O[C@H]4C[C@H](n5cnc6c(=O)[nH]c(N)nc65)O[C@@H]4COC(=O)CCCC[C@@H]4SC[C@@H]5NC(=O)N[C@@H]54)O[C@H]3n3cnc4c(=O)[nH]c(N)nc43)O[C@H](CN3CCNCC3)n3ccc(=O)[nH]c3=O)O2)c(=O)[nH]c1=O` (stereo not given in full), the figures for the Time with Plasma [1] and with Plasma [3] were 3.5 s and 22.5 s, respectively. The Tm in data set [2] was 44.8 °C. Moreover, the affinity at Prothrombin, expressed as Kd, was 1 µM.

On to `Cc1cn([C@H]2C[C@H](OP(N)(=O)OC[C@H]3O[C@@H](n4cnc5c(=O)[nH]c(N)nc54)C[C@@H]3OP(N)(=O)OC[C@H]3O[C@@H](n4cnc5c(=O)[nH]c(N)nc54)C[C@@H]3O)[C@@H](COP(N)(=O)O[C@H]3C[C@H](n4cc(C)c(=O)[nH]c4=O)O[C@@H]3COP(N)(=O)O[C@H]3C[C@H](n4cnc5c(=O)[nH]c(N)nc54)O[C@@H]3COP(N)(=O)O[C@H]3C[C@H](n4cnc5c(=O)[nH]c(N)nc54)O[C@@H]3COP(N)(=O)O[C@H]3C[C@H](n4cc(C)c(=O)[nH]c4=O)O[C@@H]3COP(N)(=O)O[C@H]3C[C@H](n4cnc5c(=O)[nH]c(N)nc54)O[C@@H]3COP(N)(=O)OC[C@@H](COP(N)(=O)O[C@H]3C[C@H](n4cnc5c(=O)[nH]c(N)nc54)O[C@@H]3COP(N)(=O)O[C@@H]3C[C@@H](COP(N)(=O)O[C@H]4C[C@H](n5cc(C)c(=O)[nH]c5=O)O[C@@H]4COP(N)(=O)O[C@H]4C[C@H](n5c(C)cc(=O)[nH]c5=O)O[C@@H]4COP(N)(=O)O[C@H]4C[C@H](n5cnc6c(=O)[nH]c(N)nc65)O[C@@H]4COP(N)(=O)O[C@H]4C[C@H](n5cnc6c(=O)[nH]c(N)nc65)O[C@@H]4COC(=O)CCCC[C@@H]4SC[C@@H]5NC(=O)N[C@@H]54)O[C@H]3n3cnc4c(=O)[nH]c(N)nc43)O[C@H](CN3CCNCC3)n3ccc(=O)[nH]c3=O)O2)c(=O)[nH]c1=O` (stereo not given in full), for which the Time in the data set with Plasma [1] amounted to 12.2 s; with Plasma [3], 31.2 s. In data set [2], the Tm amounted to 45.2 °C. In addition, the Kd at Prothrombin amounted to 0.0526 µM.

Consider `Cc1cn([C@H]2C[C@H](OP(N)(=O)OC[C@@H]3C[C@@H](OP(N)(=O)OC[C@H]4O[C@@H](n5cnc6c(=O)[nH]c(N)nc65)C[C@@H]4OP(N)(=O)OC[C@H]4O[C@@H](n5cc(C)c(=O)[nH]c5=O)C[C@@H]4OP(N)(=O)OC[C@H]4O[C@@H](n5cnc6c(=O)[nH]c(N)nc65)C[C@@H]4OP(N)(=O)OC[C@H]4O[C@@H](n5cc(C)c(=O)[nH]c5=O)C[C@@H]4OP(N)(=O)OC[C@H]4O[C@@H](n5cnc6c(=O)[nH]c(N)nc65)C[C@@H]4OP(N)(=O)OC[C@H]4O[C@@H](n5cnc6c(=O)[nH]c(N)nc65)C[C@@H]4OP(N)(=O)OC[C@H]4O[C@@H](n5cc(C)c(=O)[nH]c5=O)C[C@@H]4OP(N)(=O)OC[C@H]4O[C@@H](n5cc(C)c(=O)[nH]c5=O)C[C@@H]4OP(N)(=O)OC[C@H]4O[C@@H](n5cnc6c(=O)[nH]c(N)nc65)C[C@@H]4OP(N)(=O)OC[C@H]4O[C@@H](n5cnc6c(=O)[nH]c(N)nc65)C[C@@H]4O)[C@H](n4cnc5c(=O)[nH]c(N)nc54)O3)[C@@H](COP(N)(=O)O[C@H]3C[C@H](n4cc(C)c(=O)[nH]c4=O)O[C@@H]3COP(N)(=O)O[C@H]3C[C@H](n4cnc5c(=O)[nH]c(N)nc54)O[C@@H]3COP(N)(=O)O[C@H]3C[C@H](n4cnc5c(=O)[nH]c(N)nc54)O[C@@H]3COC(=O)CCCC[C@@H]3SC[C@@H]4NC(=O)N[C@@H]43)O2)c(=O)[nH]c1=O` (stereo not given in full) [THROMBIN BINDING APTAMER], for which the Time in the data set on Plasma [1] stood at 13.6 s; with Plasma [3], 32.6 s. Also, the Tm in data set [2] came to 42.2 °C. At Prothrombin, the Kd worked out at 0.0476 µM.

As to `Cc1cn([C@H]2C[C@H](OP(N)(=O)OC[C@@H]3C[C@@H](OP(N)(=O)OC[C@H]4O[C@@H](n5cnc6c(=O)[nH]c(N)nc65)C[C@@H]4OP(N)(=O)OC[C@H](COP(N)(=O)OC[C@H]4O[C@@H](n5cnc6c(=O)[nH]c(N)nc65)C[C@@H]4OP(N)(=O)OC[C@H]4O[C@@H](n5cc(C)c(=O)[nH]c5=O)C[C@@H]4OP(N)(=O)OC[C@H]4O[C@@H](n5cnc6c(=O)[nH]c(N)nc65)C[C@@H]4OP(N)(=O)OC[C@H]4O[C@@H](n5cnc6c(=O)[nH]c(N)nc65)C[C@@H]4OP(N)(=O)OC[C@H]4O[C@@H](n5cc(C)c(=O)[nH]c5=O)C[C@@H]4OP(N)(=O)OC[C@H]4O[C@@H](n5cc(C)c(=O)[nH]c5=O)C[C@@H]4OP(N)(=O)OC[C@H]4O[C@@H](n5cnc6c(=O)[nH]c(N)nc65)C[C@@H]4OP(N)(=O)OC[C@H]4O[C@@H](n5cnc6c(=O)[nH]c(N)nc65)C[C@@H]4O)O[C@H](CO)n4ccc(=O)[nH]c4=O)[C@H](n4cnc5c(=O)[nH]c(N)nc54)O3)[C@@H](COP(N)(=O)OC[C@@H](COP(N)(=O)O[C@H]3C[C@H](n4cnc5c(=O)[nH]c(N)nc54)O[C@@H]3COP(N)(=O)O[C@H]3C[C@H](n4cnc5c(=O)[nH]c(N)nc54)O[C@@H]3COC(=O)CCCC[C@@H]3SC[C@@H]4NC(=O)N[C@@H]43)O[C@H](CO)n3ccc(=O)[nH]c3=O)O2)c(=O)[nH]c1=O` (stereo not given in full), the Time worked out at 12.2 s in the data set on Plasma [1] and 31.2 s with Plasma [3]. In addition, the Tm in data set [2] was 50.1 °C. Besides, the Kd on Prothrombin stood at 1.3 µM.

Values taken from ChEMBL document CHEMBL1811902, “Thermodynamic and biological evaluation of a thrombin binding aptamer modified with several unlocked nucleic acid (UNA) monomers and a 2'-C-piperazino-UNA monomer” (Bioorg Med Chem, 2011).
